For 15 compounds, IC50 and inhibition results are on record in ChEMBL document CHEMBL1134104, “Novel alkylpolyamine analogues that possess both antitrypanosomal and antimicrosporidial activity” (Bioorg Med Chem Lett, 2001).

Test [1] relates to Trypanosoma brucei. Kind of test: In vitro growth inhibitory activity against Trypanosoma brucei strain K269. The class given is functional, organism-based.
Test [2] relates to Trypanosoma brucei. Kind of test: In vitro growth inhibitory activity against Trypanosoma brucei strain LAB110. The class given is functional, organism-based.
Test [3] deals with Encephalitozoon cuniculi. Kind of test: In vitro growth inhibitory activity against Encephalitozoon cuniculi grown on RK-13 cells infected as a monolayer at concentration of 100 uM. The class given is functional. The essentials: (§1)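 RK-13 monolayers were infected with E. cuniculi, with 50–80% of control cells infected. Compound was added to duplicate wells for 7 days, and drug-containing medium was replaced on days 3 and 6. On day 8, cells were fixed overnight, Giemsa-stained and counted by inverted microscope at 400× in five confluent fields (240 cells/field). Percentage of infected cells was compared with untreated controls. Values came from three to five growth curves.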

The test system of test [4] is Trypanosoma brucei. Kind of test: In vitro growth inhibitory activity against Trypanosoma brucei strain K243. The class given is functional, organism-based.
For test [5], the system named is Trypanosoma brucei. Kind of test: In vitro growth inhibitory activity against Trypanosoma brucei strain K243 (As-10-3). The test is classed as functional, organism-based.
Test [6] has as its system Encephalitozoon cuniculi. Kind of test: In vitro growth inhibitory activity against Encephalitozoon cuniculi grown on RK-13 cells infected as a monolayer at concentration of 250 uM. The class given is functional. In outline: as §1
Test [7] has as its system Encephalitozoon cuniculi. Kind of test: In vitro growth inhibitory activity against Encephalitozoon cuniculi grown on RK-13 cells infected as a monolayer at concentration of 50 uM. The test is classed as functional. In outline: as §1
Test [8] concerns Encephalitozoon cuniculi. In words: In vitro growth inhibitory activity against Encephalitozoon cuniculi grown on RK-13 cells infected as a monolayer. The test is classed as functional, organism-based. The essentials:
as §1

Test [9] deals with Encephalitozoon cuniculi. In words: In vitro growth inhibitory activity against Encephalitozoon cuniculi grown on RK-13 cells infected as a monolayer at concentration of 500 uM. The test is classed as functional. The essentials:
as §1

As a reminder, the IC50 is the midpoint of a concentration-inhibition curve. As a reminder, the inhibition is the share of the control response that was lost under treatment. Consider `c1ccc(CNCCCNCC2CCCC(CNCCCNCc3ccccc3)C2)cc1` (centres undefined), for which the IC50 was 5.1 µM in [1], 4.05 µM in test [2], 4.15 µM in test [4] and 56 µM in [5]. Further, in test [3], 100 µM produced 86% inhibition.

`C(CNCC1CCC1)CNCC1CCCC(CNCCCNCC2CCC2)C1` (centres undefined) yielded an inhibition at 250 µM in [6] of 100%.

For `CCNCCCNCCCNCCCNCC` [BIS(ETHYL)NORSPERMINE], the IC50 in test [1], in [2], in test [4] and in test [5] was > 100 µM throughout.

As to `CCC(C)CNCCCNCCCCCCCNCCCNCC(C)CC` (centres undefined), the values for the IC50 in test [2], in test [4] and in test [5] were 0.031 µM, 0.04 µM and 0.165 µM, respectively. Moreover, in [7], the inhibition at 50 µM is 47%.

Consider `CCNCCCNC1C=CC(N)CCC1` (centres undefined), for which the IC50 in [8] was 36 µM; in test [2] it was > 100 µM; in test [4] it was > 100 µM.

With `CCNCCCNCC1CCCC(N)CC1` (centres undefined), the IC50 in [8] was 232 µM; in test [2], > 100 µM; in test [4], > 100 µM.

`CCNCCCNCCCCCCCNCCCNC[C@@H](C)CC`: the figures for the half-maximal inhibitory concentration (IC50) in [2], in test [4] and in [5] were 0.31 µM, 0.38 µM and 0.79 µM, respectively.

As for `CC[C@H](C)CNCCCNCCCCCCCNCCCN`, in test [9], the inhibition at 500 µM worked out at 87%.

On to `c1ccc(-c2ccccc2CNCCCNCCCCCCCNCCCNCc2ccccc2-c2ccccc2)cc1`, for which the concentration for half-maximal inhibition (IC50) was found to be 0.47 µM in test [8]; 0.75 µM in [1]; 0.24 µM in test [2]; 0.19 µM in [4]; 0.2 µM in test [5].

Consider `COc1ccccc1CNCCCNCCCCCCCNCCCNCc1ccccc1OC`, for which the concentration for half-maximal inhibition (IC50) in [1] was 16.5 µM; in [2], 22 µM; in [4], 18.5 µM; in test [5], 5.5 µM. This compound showed an inhibition at 50 µM in [7] of 100%.

With `C1CCCC(CNCCCNCC2CCCC(CNCCCNCC3CCCCCC3)C2)CC1` (centres undefined), the IC50 turned out to be 1.71 µM in test [1], 3.25 µM in [2], 14 µM in [4] and 2.15 µM in test [5]. The same compound yielded an inhibition at 100 µM in [3] of 100%.

Regarding `N[C@H]1C=CC(NCCCNCC2CC2)C1` (some centres undefined), the values for the IC50 in [8], in [2] and in test [4] were 204 µM, > 100 µM and > 100 µM, respectively.

Compound `N[C@H]1C=CC(NCCCNCC2CCCCCC2)CCC1` (some centres undefined) returned an inhibition at 100 µM in [3] of 76%.

The compound `N[C@@H]1C=C[C@@H](NCCCNCC2CCCC(CNCCCN[C@H]3C=C[C@H](N)C3)C2)C1` (some centres undefined) came in with an inhibition at 100 µM in test [3] of 100%.

For the compound `C(CNCC1CC1)CNCC1CCCC(CNCCCNCC2CC2)C1` (centres undefined), the IC50 in [1] was > 100 µM; in test [2], 73 µM; in test [4], 81.5 µM; in test [5], > 100 µM. This compound also registered an inhibition at 100 µM in test [3] of 100%.
